Our source for the Activity and inhibition values is ChEMBL document CHEMBL1165951, “Improved synthesis and in vitro/in vivo activities of natural product-inspired, artificial glutamate analogs” (Bioorg Med Chem, 2010).

One assay has as its system Mus musculus. Nature of the assay: Effect on neurological behavior in mouse assessed as induction of hyperactivity at 20 ug, icv up to 50 mins. It is filed as functional, organism-based. Summed up:
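Racemic analog given to mice as a single intracranial (ICV) injection of 20 μg/mouse. Behaviour was then observed, with the type and duration of any change in activity recorded. Animals were kept according to the NRC Guide for the Care and Use of Laboratory Animals.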

The species entered for assay [1] is Rattus norvegicus. Description: Binding affinity to rat brain AMPA receptor at 10 uM by radioligand displacement assay. In a few lines:
(§1)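 Radioligand displacement at AMPA, kainate and NMDA ionotropic glutamate receptor sites in rat brain synaptic membranes, with test compound at 1 × 10−5 M.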

Assay [2] deals with Glutamate NMDA receptor (Rattus norvegicus) (UniProt P35439+Q00959+Q00960+Q00961+Q62645+Q8VHN2+Q9R1M7). Description: Binding affinity to rat brain NMDA receptor at 10 uM by radioligand displacement assay. In a few lines: as §1
Background: In a radioligand displacement assay an active substance lowers the binding of a labelled ligand.

Assay [3] is filed under the species Rattus norvegicus. Nature of the assay: Binding affinity to rat brain kainate receptor at 10 uM by radioligand displacement assay. In a few lines:
as §1

Assay [4] is filed under the species Rattus norvegicus. Nature of the assay: Binding affinity to glutamate receptor in rat hippocampal neurons assessed as reduction of spontaneous excitatory synaptic current at 10 uM by current- and voltage-clump electrophysiological analysis. Particulars: Hippocampus. It is filed as tissue-based. Summed up:
(§2)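 Cultured hippocampal neurons were recorded by current clamp, read as action potential firing frequency, and by voltage clamp, read as charge transfer during spontaneous excitatory synaptic currents. The value is the percent reduction, n = 3.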

The species entered for assay [5] is Rattus norvegicus. Nature of the assay: Binding affinity to glutamate receptor in rat hippocampal neurons assessed as reduction of action potential firing frequency at 10 uM by current- and voltage-clump electrophysiological analysis. The assay is classed as tissue-based. Particulars: Hippocampus. Summed up: as §2

Structures are written as SMILES. Calls of active or inactive are those of the source. The calls are words filed in the database; no cut-off is given here.

In the case of `O=C(O)C[C@]12O[C@@H]3CCCN[C@@H]3[C@H]1CN[C@@H]2C(=O)O` (relative stereo), in the assay with Mus musculus, the result was inactive.

Take `O=C(O)C[C@]12O[C@@H]3CCCCO[C@@H]3[C@H]1CN[C@@H]2C(=O)O`: the result in the assay with Mus musculus was Active. For the same compound, the outcome (in the assay filed under Rattus norvegicus [1]; in assay [2]; in the assay filed under Rattus norvegicus [3]) was inactive.

For `O=C(O)C[C@]12O[C@@H]3[C@@H](O)[C@@H](O)CCO[C@@H]3[C@H]1CN[C@@H]2C(=O)O`, in the assay on Mus musculus, the result was Active. Besides, the outcome (in the assay filed under Rattus norvegicus [1]; in assay [2]; in the assay filed under Rattus norvegicus [3]) was inactive.

For `O=C(O)C[C@]12O[C@@H]3[C@@H](O)[C@@H](O)CN[C@@H]3[C@H]1CN[C@@H]2C(=O)O` (relative stereo), the outcome in the assay on Mus musculus was inactive.

Turning to `O=C(O)C[C@]12O[C@@H]3CCCCN[C@@H]3[C@H]1CN[C@@H]2C(=O)O` (relative stereo), in the assay on Mus musculus, the result was inactive.

Turning to `O=C(O)C[C@]12O[C@@H]3[C@@H](O)[C@@H](O)CCN[C@@H]3[C@H]1CN[C@@H]2C(=O)O` (relative stereo), the result with Mus musculus was inactive.

In the case of `O=C(O)C[C@]12O[C@@H]3C=CCCN[C@@H]3[C@H]1CN[C@@H]2C(=O)O` (relative stereo), in the assay with Mus musculus, the result was inactive.

`O=C(O)C[C@]12O[C@@H]3[C@@H](O)[C@@H](O)CO[C@@H]3[C@H]1CN[C@@H]2C(=O)O`: the result (with Mus musculus; in the assay listed under Rattus norvegicus [1]; in assay [2]; in the assay filed under Rattus norvegicus [3]) was inactive.

Consider `O=C(O)C[C@]12O[C@@H]3C=CCO[C@@H]3[C@H]1CN[C@@H]2C(=O)O` (relative stereo), for which the result in the assay with Mus musculus was inactive.

Consider `O=C(O)C[C@]12O[C@@H]3C=CCN[C@@H]3[C@H]1CN[C@@H]2C(=O)O` (relative stereo), for which the results for the inhibition in the assay listed under Rattus norvegicus [4] and in the assay listed under Rattus norvegicus [5] were 31% and 52%, respectively. The result in the assay with Mus musculus was inactive.

For `O=C(O)C[C@]12O[C@@H]3CCCO[C@@H]3[C@H]1CN[C@@H]2C(=O)O`, the outcome with Mus musculus was Active. Also, the result (in the assay listed under Rattus norvegicus [1]; in assay [2]; in the assay filed under Rattus norvegicus [3]) was inactive.

Take `O=C(O)C[C@]12O[C@@H]3C=CCCO[C@@H]3[C@H]1CN[C@@H]2C(=O)O` (relative stereo): in the assay with Mus musculus, the outcome was Active.

As a reminder, the inhibition is the relative decrease from the control value, in per cent.
